From ChEMBL document CHEMBL2040734, “Benzothiazoles: search for anticancer agents” (2012)

Legend:
Type in all cases: functional
A549 = test: Cytotoxicity against human A549 cells assessed as cell growth at 0.1 uM after 48 hrs by sulforhodamine B assay; details: A549, 48 h, read-out: Activity
Procedure, shortened: (§1)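 NCI-60 five-dose screen. Cells were grown in RPMI 1640 with 5% FBS and 2 mM L-glutamine and preincubated 24 h. Compound (DMSO stock) was tested at 0.01, 0.1, 1, 10 and 100 µM for 48 h at 37 °C. Cells were fixed in situ with cold TCA (final 10%) and stained with 0.4% SRB. A515 was read, and percent growth was calculated against time-zero and control plates.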

HOP-62 = test: Cytotoxicity against human HOP62 cells assessed as cell growth at 10 uM after 48 hrs by sulforhodamine B assay; details: HOP-62, 48 h, read-out: Activity
Procedure, shortened: (§2)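 Five-dose NCI panel run at 0.01, 0.1, 1, 10 and 100 µM. Cells were in RPMI 1640 with 5% FBS and 2 mM L-glutamine, seeded at 5000–40,000 cells/well and pre-incubated 24 h. Drug was diluted from a DMSO stock into medium with 50 µg/ml gentamicin. Exposure was 48 h at 37 °C, 5% CO2. Cells were fixed with cold TCA and stained with 0.4% SRB, read at 515 nm. Percent growth came from time-zero, control and test absorbances.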

SNB-19 = test: Growth inhibition of human SNB19 cells after 48 hrs by sulforhodamine B assay; details: SNB-19, 48 h
Procedure, shortened: (§3)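 Adherent NCI-60 lines were grown in RPMI 1640 with 5% FBS and 2 mM L-glutamine, plated at 5000–40,000 cells/well and preincubated 24 h. They were then exposed to five concentrations (0.01–100 µM, from a DMSO stock) for 48 h at 37 °C, 5% CO2. Cells were fixed with cold TCA (10% final, 60 min, 4 °C) and stained with 0.4% SRB. Dye was solubilized in 10 mM Tris base and A515 read. GI50 was derived from time-zero, control and treated absorbances.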

SN12C [1] = test: Cytotoxicity against human SN12C cells assessed as cell growth at 10 uM after 48 hrs by sulforhodamine B assay; details: read-out: Activity
PC-3 = test: Growth inhibition of human PC3 cells after 48 hrs by sulforhodamine B assay; details: PC-3, 48 h; for CC50: read-out: LC50 (the source's name); procedure, shortened: as §3
IGROV-1 [2] = test: Growth inhibition of human IGROV1 cells after 48 hrs by sulforhodamine B assay; details: IGROV-1, 48 h; procedure, shortened: as §3
[3] = Cytotoxicity against human Hs 578T cells assessed as cell growth at 100 uM after 48 hrs by sulforhodamine B assay; details: read-out: Activity
SR = test: Cytotoxicity against human SR cells assessed as cell growth at 0.1 uM after 48 hrs by sulforhodamine B assay; details: read-out: Activity
UO-31 = test: Cytotoxicity against human UO31 cells assessed as cell growth at 0.01 uM after 48 hrs by sulforhodamine B assay; details: UO-31, 48 h, read-out: Activity
SF-539 = test: Cytotoxicity against human SF539 cells assessed as cell growth at 0.01 uM after 48 hrs by sulforhodamine B assay; details: SF-539, 48 h, read-out: Activity
HCT-15 = test: Cytotoxicity against human HCT15 cells assessed as cell growth at 0.1 uM after 48 hrs by sulforhodamine B assay; details: HCT-15, 48 h, read-out: Activity; procedure, shortened: as §2
IGROV-1 [4] = test: Cytotoxicity against human IGROV1 cells assessed as cell growth at 10 '-5 M after 48 hrs by sulforhodamine B assay; details: IGROV-1, 48 h, read-out: Activity
SF-268 [5] = test: Cytotoxicity against human SF268 cells assessed as cell growth at 10 '-5 M after 48 hrs by sulforhodamine B assay; details: SF-268, 48 h, read-out: Activity
HCT-116 [6] = test: Cytotoxicity against human HCT116 cells assessed as cell growth at 0.01 uM after 48 hrs by sulforhodamine B assay; details: HCT-116, 48 h, read-out: Activity; procedure, shortened: as §2
OVCAR-5 = test: Cytotoxicity against human OVCAR5 cells assessed as cell growth at 10 uM after 48 hrs by sulforhodamine B assay; details: OVCAR-5, 48 h, read-out: Activity
TK-10 = test: Cytotoxicity against human TK10 cells assessed as cell growth at 0.1 uM after 48 hrs by sulforhodamine B assay; details: TK-10, 48 h, read-out: Activity
HCT-116 [7] = test: Cytotoxicity against human HCT116 cells assessed as cell growth at 10 '-5 M after 48 hrs by sulforhodamine B assay; details: HCT-116, 48 h, read-out: Activity
Procedure, shortened: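 Primary one-dose screen across the NCI 60-line panel at 10 µM. Cells were grown in RPMI 1640 with 5% FBS and 2 mM L-glutamine and held 24 h before drug. Drug was diluted from a DMSO concentrate. Exposure was 48 h at 37 °C, 5% CO2. Cells were fixed with TCA and stained with SRB, with absorbance read at 515 nm. Percent growth was calculated against time-zero and untreated control.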

NCI-H23 = test: Cytotoxicity against human NCI-H23 cells assessed as cell growth at 1 uM after 48 hrs by sulforhodamine B assay; details: NCI-H23, 48 h, read-out: Activity
SF-268 [8] = test: Cytotoxicity against human SF268 cells assessed as cell growth at 10 uM after 48 hrs by sulforhodamine B assay; details: SF-268, 48 h, read-out: Activity
MDA-MB-468 = test: Cytotoxicity against human MDA-MB-468 cells assessed as cell growth at 0.1 uM after 48 hrs by sulforhodamine B assay; details: MDA-MB-468, 48 h, read-out: Activity
A498 = test: Cytotoxicity against human A498 cells assessed as cell growth at 0.01 uM after 48 hrs by sulforhodamine B assay; details: A498, 48 h, read-out: Activity; procedure, shortened: as §1
CAKI-1 = test: Cytotoxicity against human Caki1 cells assessed as cell growth at 10 uM after 48 hrs by sulforhodamine B assay; details: CAKI-1, 48 h, read-out: Activity; procedure, shortened: as §1
COLO 205 = test: Growth inhibition of human COLO205 cells after 48 hrs by sulforhodamine B assay; details: COLO 205, 48 h; for CC50: read-out: LC50 (the source's name)
Procedure, shortened: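 Cells were in RPMI 1640 with 5% FBS and pre-incubated 24 h. Read-out was TCA fixation, SRB staining and absorbance at 515 nm. GI50 was the concentration where [(Ti−Tz)/(C−Tz)]×100 = 50, taken from log concentration vs % growth curves. It is given as ">" the top concentration when not reached.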

T47D = test: Cytotoxicity against human T47D cells assessed as cell growth at 1 uM after 48 hrs by sulforhodamine B assay; details: read-out: Activity
SN12C [9] = test: Cytotoxicity against human SN12C cells assessed as cell growth at 1 uM after 48 hrs by sulforhodamine B assay; details: read-out: Activity
NCI-H460 = test: Cytotoxicity against human NCI-H460 cells assessed as cell growth at 1 uM after 48 hrs by sulforhodamine B assay; details: NCI-H460, 48 h, read-out: Activity
EKVX = test: Cytotoxicity against human EKVX cells assessed as cell growth at 100 uM after 48 hrs by sulforhodamine B assay; details: read-out: Activity; procedure, shortened: as §2

With Cc1ccc2nc(Nc3c(C)cccc3C)sc2c1 the growth at 0.1 µM (A549) was 108%, the growth at 10 µM (HOP-62) was 39% and the GI50 (SNB-19) was 5.83 µM. For the same compound, the LC50 (concentration causing 50% net cell kill) (SNB-19) was over 100 µM, the TGI (SNB-19) was over 100 µM and the growth at 10 µM (SN12C [1]) was 36%. For the same compound, the TGI (PC-3) was over 100 µM, the CC50 (PC-3) was over 100 µM and the GI50 (IGROV-1 [2]) was 4.16 µM. It also gave an LC50 (50% net cell kill) (IGROV-1 [2]) of over 100 µM, a TGI (IGROV-1 [2]) of over 100 µM and a growth at 100 µM [3] of 27%. For the same compound, the growth at 0.1 µM (SR) was 99%, the growth at 0.01 µM (UO-31) was 90% and the growth at 0.01 µM (SF-539) was 99%. The growth at 0.1 µM (HCT-15) was 98%, the growth at 10 µM (IGROV-1 [4]) was 49.2% and the growth at 10 µM (SF-268 [5]) was 61%. The growth at 0.01 µM (HCT-116 [6]) was 102%, the growth at 10 µM (OVCAR-5) was 65% and the growth at 0.1 µM (TK-10) was 94%. The growth at 10 µM (HCT-116 [7]) was 19.4%, the growth at 1 µM (NCI-H23) was 79% and the growth at 10 µM (SF-268 [8]) was 64%. The growth at 0.1 µM (MDA-MB-468) was 82%, the growth at 0.01 µM (A498) was 75% and the growth at 10 µM (CAKI-1) was 27%. The TGI (COLO 205) was over 100 µM, the CC50 (COLO 205) was over 100 µM and the growth at 1 µM (T47D) was 75%. It also gave a growth at 1 µM (SN12C [9]) of 65%, a growth at 1 µM (NCI-H460) of 81% and a growth at 100 µM (EKVX) of 53%.
Clc1cccc(Cl)c1Nc1nc2cccc(Cl)c2s1 gave a growth at 0.1 µM (A549) of 99%, a growth at 10 µM (HOP-62) of -93% and a GI50 (SNB-19) of 1.34 µM. It also gave an LC50 (concentration causing 50% net cell kill) (SNB-19) of 6.74 µM, a TGI (SNB-19) of 3 µM and a growth at 10 µM (SN12C [1]) of -94%. It also gave a GI50 (PC-3) of 0.526 µM, a TGI (PC-3) of 2.3 µM and a CC50 (PC-3) of 6.81 µM. For the same compound, the GI50 (IGROV-1 [2]) was 1.12 µM, the LC50 (50% net cell kill) (IGROV-1 [2]) was 8.96 µM and the TGI (IGROV-1 [2]) was 3.17 µM. The growth at 100 µM [3] was -17%, the growth at 0.1 µM (SR) was 101% and the growth at 0.01 µM (UO-31) was 88%. For the same compound, the growth at 0.01 µM (SF-539) was 97%, the growth at 0.1 µM (HCT-15) was 99% and the growth at 10 µM (IGROV-1 [4]) was 3.69%. The growth at 10 µM (SF-268 [5]) was -33.9%, the growth at 0.01 µM (HCT-116 [6]) was 104% and the growth at 10 µM (OVCAR-5) was -93%. It also gave a growth at 0.1 µM (TK-10) of 94%, a growth at 10 µM (HCT-116 [7]) of -87.1% and a growth at 1 µM (NCI-H23) of 59%. It also gave a growth at 10 µM (SF-268 [8]) of -87%, a growth at 0.1 µM (MDA-MB-468) of 81% and a growth at 0.01 µM (A498) of 85%. For the same compound, the growth at 10 µM (CAKI-1) was -90%, the GI50 (COLO 205) was 1.4 µM and the TGI (COLO 205) was 2.81 µM. The CC50 (COLO 205) was 5.67 µM, the growth at 1 µM (T47D) was 46% and the growth at 1 µM (SN12C [9]) was 46%. The growth at 1 µM (NCI-H460) was 67% and the growth at 100 µM (EKVX) was -73%.
